Test results taken from ChEMBL document CHEMBL1132240, “Design and synthesis of modified quinolones as antitumoral acridones” (J Med Chem, 1999).
pIC50: −log10 of the molar value.

Columns and labels:
HL-60 [1] = assay: Relative cytotoxicity against Human promyelocytic Leukemia(HL-60) cells; Value is in range, activity expressed as IC90; assay type: functional
Method in brief: (§1)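 Second-stage assay on HL-60 (5 × 10^4/well) and soybean-agglutinin-negative mononuclear marrow cells (5 × 10^5/well) from six healthy donors. Four wells per concentration, 48 h at 37 °C, then [125I]iododeoxyuridine plus fluorodeoxyuridine for 18 h. Inhibition from fractional uptake decrease; IC50/IC90 by median-effect equation. Ranges are antilog(mean log ± 2SD); ratios use mean antilogs.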

HL-60 [2] = assay: Cytotoxic activity against Human promyelocytic Leukemia HL-60 Concentration of agent required to reduce cell viability by 50%; assay type: functional, cell-based
Method in brief: (§2)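 Modified MTT assay. Cells seeded per well with graded drug: CHO 2.5 × 10^3, B16 5 × 10^3, P388 and LLC 10^4, HL-60 and LoVo 5 × 10^4. After 68 h, MTT (2.5 mg/mL) added for 4 h at 37 °C. Formazan dissolved in DMSO and A550 read. Inhibition taken as fractional A550 decrease vs control. IC50/IC90 from Chou's median-effect equation.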

Homo sapiens [3] = species: Homo sapiens; assay: Relative cytotoxicity against Human bone marrow samples; Value is in range, activity expressed as IC90; assay type: functional; method in brief: as §1
Homo sapiens [4] = species: Homo sapiens; assay: Relative cytotoxicity against Human bone marrow samples; Value is in range, activity expressed as IC50; assay type: functional; method in brief: as §1
[5] = system: Lewis lung carcinoma cell line; assay: Cytotoxic activity against solid tumor LLC(Lewis lung carcinoma), concentration of agent required to reduce cell viability by 90%; assay type: functional; conditions: Mus musculus; method in brief: as §2
P388 [6] = assay: In vivo antitumor activity against Murine P388 Leukemia at 100 mg/kg dose;(Median survival time of treated mice)/(median survival time of controls) x100; assay type: functional, Mus musculus
Method in brief: (§3)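 Female BD2F1 mice (8 weeks, 20-22 g), eight per group, given 10^5 P388 cells ip on day 0. From 24 h later, drug was given ip once daily for 9 days as a micronized suspension in 0.5% carboxymethylcellulose. Deaths were recorded daily over a 33-day study. %T/C = median survival time of treated / median survival time of controls × 100; >125 taken as significant.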

LoVo [7] = assay: Cytotoxic activity against solid tumor, LoVo, (human colon adenocarcinoma) Concentration of agent required to reduce cell viability by 90%; assay type: functional; method in brief: as §2
B16 [8] = assay: Cytotoxic activity against solid tumor, B16 (murine melanoma) Concentration of agent required to reduce cell viability by 50%; assay type: functional, cell-based; conditions: Mus musculus; method in brief: as §2
LoVo [9] = assay: Cytotoxic activity against solid tumor, LoVo, (human colon adenocarcinoma) Concentration of agent required to reduce cell viability by 50%; assay type: functional, cell-based; method in brief: as §2
P388 [10] = assay: In vivo antitumor activity against Murine P388 Leukemia at 25 mg/kg dose;(Median survival time of treated mice)/(median survival time of controls) x100; assay type: functional, Mus musculus; method in brief: as §3
HL-60 [11] = assay: Relative cytotoxicity against Human promyelocytic Leukemia(HL-60) cells; Value is in range, activity expressed as IC50; assay type: functional, cell-based; method in brief: as §1
[12] = system: Lewis lung carcinoma cell line; assay: Cytotoxic activity against solid tumor LLC(Lewis lung carcinoma), concentration of agent required to reduce cell viability by 50%; assay type: functional, cell-based; conditions: Mus musculus; method in brief: as §2
[13] = Ratio of antilog(mean log IC50 in bone marrow sample) and antolog(mean log IC90) in HL-60); assay type: functional; method in brief: as §1
CHO [14] = assay: Cytotoxic activity against solid tumor, CHO (Chinese hamster ovaric carcinoma) Concentration of agent required to reduce cell viability by 50%; assay type: functional, cell-based; conditions: Cricetulus griseus; method in brief: as §2
HL-60 [15] = assay: Cytotoxic activity against Human promyelocytic Leukemia HL-60 Concentration of agent required to reduce cell viability by 90%; assay type: functional; method in brief: as §2
P388 [16] = assay: In vivo antitumor activity against Murine P388 Leukemia at 75 mg/kg dose;(Median survival time of treated mice)/(median survival time of controls) x100; assay type: functional, Mus musculus; method in brief: as §3
B16 [17] = assay: Cytotoxic activity against solid tumor, B16 (murine melanoma) Concentration of agent required to reduce cell viability by 90%; assay type: functional; conditions: Mus musculus; method in brief: as §2
[18] = Ratio of antilog(mean log IC90 in bone marrow sample) and antolog(mean log IC90) in HL-60); assay type: functional; method in brief: as §1
P388 [19] = assay: In vivo antitumor activity against Murine P388 Leukemia at 50 mg/kg dose;(Median survival time of treated mice)/(median survival time of controls) x100; assay type: functional, Mus musculus; method in brief: as §3
P388 [20] = assay: Cytotoxic activity against Murine Lymphocytic Leukemia P388 Concentration of agent required to reduce cell viability by 50%; assay type: functional, cell-based; conditions: Mus musculus; method in brief: as §2
[21] = Ratio of antilog(mean log IC50 in bone marrow sample) and antolog(mean log IC50) in HL-60); assay type: functional; method in brief: as §1
P388 [22] = assay: Cytotoxic activity Murine Lymphocytic Leukemia P388 Concentration of agent required to reduce cell viability by 90%; assay type: functional; conditions: Mus musculus; method in brief: as §2
CHO [23] = assay: Cytotoxic activity against solid tumor, CHO (Chinese hamster ovaric carcinoma) Concentration of agent required to reduce cell viability by 90%; assay type: functional; conditions: Cricetulus griseus; method in brief: as §2
[24] = system: bone marrow cells (human); assay: Relative cytotoxicity against Human bone marrow samples; Value is in range, activity expressed as IC90
[25] = system: bone marrow cells (human); assay: Relative cytotoxicity against Human bone marrow samples; Value is in range, activity expressed as IC50
P388 [26] = assay: In vivo antitumor activity against Murine P388 Leukemia at 60 mg/kg dose;(Median survival time of treated mice)/(median survival time of controls) x100; assay type: functional, Mus musculus; method in brief: as §3
P388 [27] = assay: In vivo antitumor activity against Murine P388 Leukemia at 6.67 mg/kg dose;(Median survival time of treated mice)/(median survival time of controls) x100; assay type: functional, Mus musculus; method in brief: as §3
P388 [28] = assay: In vivo antitumor activity against Murine P388 Leukemia at 20 mg/kg dose;(Median survival time of treated mice)/(median survival time of controls) x100; assay type: functional, Mus musculus; method in brief: as §3
P388 [29] = assay: Cytotoxic activity against murine lymphocytic leukemia P388 concentration of agent required to reduce cell viability by 50%; assay type: functional, cell-based; conditions: Mus musculus; method in brief: as §2
[30] = Ratio of cytotoxicity of compound towards bone marrow sample and to that of HL-60 was determined as IC50BM/IC50HL; assay type: functional; method in brief: as §1
HL-60 [31] = assay: Cytotoxic activity against human promyelocytic leukemia HL-60 concentration of agent required to reduce cell viability by 90%; assay type: functional; method in brief: as §2
CHO [32] = assay: Cytotoxic activity against solid tumor, CHO (Chinese hamster ovaric carcinoma) concentration of agent required to reduce cell viability by 90%; assay type: functional; conditions: Cricetulus griseus; method in brief: as §2
[33] = Ratio of cytotoxicity of compound towards bone marrow sample and to that of HL-60 was determined as IC50BM/IC90HL; assay type: functional; method in brief: as §1
HL-60 [34] = assay: (§4) Relative cytotoxicity against human promyelocytic leukemia(HL-60) cells; assay type: functional, cell-based; method in brief: as §1
[35] = Ratio of cytotoxicity of compound towards bone marrow sample and to that of HL-60 was determined as IC90BM/IC90HL; assay type: functional; method in brief: as §1
Homo sapiens [36] = species: Homo sapiens; assay: Relative cytotoxicity against human bone marrow samples; assay type: functional; method in brief: as §1
B16 [37] = assay: Cytotoxic activity against solid tumor, B16 (murine melanoma) concentration of agent required to reduce cell viability by 50%; assay type: functional, cell-based; conditions: Mus musculus; method in brief: as §2
P388 [38] = assay: Cytotoxic activity against murine lymphocytic leukemia P388 concentration of agent required to reduce cell viability by 90%; assay type: functional; conditions: Mus musculus; method in brief: as §2
LoVo [39] = assay: Cytotoxic activity against solid tumor, LoVo, (human colon adenocarcinoma) concentration of agent required to reduce cell viability by 50%; assay type: functional, cell-based; method in brief: as §2
LoVo [40] = assay: Cytotoxic activity against solid tumor, LoVo, (human colon adenocarcinoma) concentration of agent required to reduce cell viability by 90%; assay type: functional; method in brief: as §2
HL-60 [41] = assay: Cytotoxic activity against human promyelocytic leukemia HL-60 concentration of agent required to reduce cell viability by 50%; assay type: functional, cell-based; method in brief: as §2
HL-60 [42] = assay: as §4; assay type: functional; method in brief: as §1

Compound	IC90 (HL-60 [1]) [µM]	pIC50 (HL-60 [2])	IC90 (Homo sapiens [3]) [µM]	pIC50 (Homo sapiens [4])	IC90 [5] [µM]	IC90 (LoVo [7]) [µM]	pIC50 (B16 [8])	pIC50 (LoVo [9])	pIC50 (HL-60 [11])	pIC50 [12]	Ratio [13]	pIC50 (CHO [14])	IC90 (HL-60 [15]) [µM]	IC90 (B16 [17]) [µM]	Ratio [18]	pIC50 (P388 [20])	Ratio [21]	IC90 (P388 [22]) [µM]	IC90 (CHO [23]) [µM]	also measured
CCN(CC)CCn1c2cc(Cl)c(N)cc2c(=O)c2c(O)cc(O)cc21	5.74	5.41	6.46	5.82	11	14	6.00	5.27	5.44	5.44	0.2	5.82	10	5.9	0.7	5.85	0.3	3.5	6.3	T/C (P388 [6]): 111%; T/C (P388 [10]): 105%; T/C (P388 [16]): 110%; T/C (P388 [19]): 109%
O=C1c2c(O)ccc(O)c2C(=O)c2c(NCCNCCO)ccc(NCCNCCO)c21 [MITOXANTRONE]	8.03	–	–	–	–	–	–	–	5.47	–	2.1	–	–	–	11.6	–	4.8	–	–	IC90 [24]: 38.7 µM; pIC50 [25]: 4.56
CCn1c2cc(N3CCN(C)CC3)c(N)cc2c(=O)c2c(O)cc(O)cc21	42.6	4.64	20.3	5.49	17	47	5.00	4.77	4.56	4.96	0.1	5.24	34	19	0.5	5.34	0.1	13	19	T/C (P388 [26]): 132%; T/C (P388 [27]): 115%; T/C (P388 [28]): 116%
CCn1c2cc(N3CCN(C)CC3)c(N)cc2c(=O)c2c(O)cc(OC)cc21	–	–	–	–	11	–	–	–	–	5.03	–	5.22	–	12	–	–	–	–	–	pIC50 (P388 [29]): 5.54; Ratio [30]: 0.4; IC90 (HL-60 [31]): 24 µM; IC90 (CHO [32]): 11 µM; Ratio [33]: 0.4; pIC50 (HL-60 [34]): 4.72; Ratio [35]: 2.7; pIC50 (Homo sapiens [36]): 4.97; IC90 (Homo sapiens [36]): 89.1 µM; pIC50 (B16 [37]): 5.07; IC90 (P388 [38]): 8.9 µM; pIC50 (LoVo [39]): 5.00; IC90 (LoVo [40]): 15 µM; pIC50 (HL-60 [41]): 4.77; IC90 (HL-60 [42]): 22.9 µM
